Data on eight compounds can be found in ChEMBL document CHEMBL1151302, “Cytotoxic and leishmanicidal aminoglycosteroids and aminosteroids from Holarrhena curtisii” (J Nat Prod, 1998).

In brackets after ≈: the same amount, converted by molar mass.

Assay [1] relates to HL-60. In words: Cytotoxicity against human HL60 cells after 3 days by MTT assay. The assay is classed as functional, cell-based. Conditions: HL-60, 72 h. The procedure, abridged:
(§1)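 Cells were kept in MEM with 10% fetal calf serum and kanamycin; the P-388/VCR line also received 0.5 μg/mL vincristine. Cells were seeded at 20 000 cells/mL and tested at eight concentrations, starting from 25 μg/mL in the well. After 3 days of culture, living cells were counted by MTT staining. Each experiment was run three times.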
For orientation: Formazan colour is commonly taken as a measure of viable cells.

For assay [2], the system named is P388. Briefly: Cytotoxicity against mouse P388 cells after 3 days by MTT assay. In kind it is functional, cell-based. Particulars: P388, 72 h. The procedure, abridged: as §1
Assay [3] relates to P388. In words: Cytotoxicity against adriamycin-resistant mouse P388 cells after 3 days by MTT assay. In kind it is functional, cell-based. Particulars: P388, 72 h. The procedure, abridged: as §1
Assay [4] has as its system P388. In words: Cytotoxicity against vincristine-resistant mouse P388 cells after 3 days by MTT assay. In kind it is functional, cell-based. Particulars: P388, 72 h. The procedure, abridged:
as §1

For assay [5], the system named is Leishmania donovani. In words: Antileishmanial activity against Leishmania donovani promastigotes after 6 to 7 hrs. In kind it is functional, organism-based. The procedure, abridged:
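Promastigotes were maintained in 199 medium with 10% fetal calf serum and kanamycin. They were plated at 10 000 cells/mL and exposed to four sample concentrations, starting from 25 μg/mL in the well.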

For `CC(=O)[C@H]1CC[C@]2(O)[C@@H]3CC[C@H]4C[C@H](N)CC[C@]4(C)[C@H]3CC[C@]12C`, the IC50 – broadly, the concentration that inhibits the measured activity by half – is 10.1 µg/mL (≈ 30.3 µM) in assay [1]; 3.6 µg/mL (≈ 10.8 µM) in assay [2]; 8.6 µg/mL (≈ 25.8 µM) in assay [3]; 3.4 µg/mL (≈ 10.2 µM) in assay [4]; 6.25 µg/mL (≈ 18.7 µM) in assay [5].
In the same order, the values of `CC(=O)[C@H]1CC[C@H]2[C@@H]3CC=C4C[C@H](N)CC[C@]4(C)[C@H]3CC[C@]12C` [HOLAMINE] are 0.2 µg/mL (≈ 0.634 µM), 0.91 µg/mL (≈ 2.88 µM), 0.85 µg/mL (≈ 2.69 µM), 0.83 µg/mL (≈ 2.63 µM) and 0.39 µg/mL (≈ 1.24 µM).
Turning to `CN[C@H]1[C@@H](OC)C[C@H](O[C@H]2CC[C@@]3(C)[C@@H](CC[C@@H]4[C@@H]3CC[C@]3(C)[C@H](C(C)=O)CC[C@]43O)C2)O[C@@H]1C`, the IC50 came to 0.01 µg/mL (≈ 0.0203 µM) in assay [1]; 17 µg/mL (≈ 34.6 µM) in assay [2]; 10.4 µg/mL (≈ 21.2 µM) in assay [3]; 10.1 µg/mL (≈ 20.5 µM) in assay [4]; 6.25 µg/mL (≈ 12.7 µM) in assay [5].
For `CC(=O)[C@H]1C[C@H](O)[C@H]2[C@@H]3CC=C4C[C@H](N)CC[C@]4(C)[C@H]3CC[C@@]21C`, in that order: 1.2 µg/mL (≈ 3.62 µM), 4.1 µg/mL (≈ 12.4 µM), 3.6 µg/mL (≈ 10.9 µM), 1.4 µg/mL (≈ 4.22 µM) and greater than 1.56 µg/mL.
For `CO[C@H]1C[C@H](O[C@H]2CC[C@@]3(C)[C@@H](CC[C@@H]4[C@@H]3CC[C@]3(C)[C@@H](C(C)=O)CC[C@]43O)C2)O[C@H](C)[C@H]1N`, in that order: 2.6 µg/mL (≈ 5.44 µM), 4 µg/mL (≈ 8.37 µM), 11.5 µg/mL (≈ 24.1 µM), 3.5 µg/mL (≈ 7.33 µM) and 1.56 µg/mL (≈ 3.27 µM).
For the compound `CO[C@H]1C[C@H](O[C@H]2CC[C@@]3(C)C(=CC[C@@H]4[C@@H]3CC[C@]3(C)[C@@H](C(C)=O)C[C@H](O)[C@]43O)C2)O[C@H](C)[C@H]1N` [HOLACURTINOL], the 50% inhibitory concentration (IC50) in assay [1] is 2.6 µg/mL (≈ 5.29 µM); in assay [2], 16 µg/mL (≈ 32.5 µM); in assay [3] it was 10.4 µg/mL (≈ 21.2 µM); in assay [4] it was 10 µg/mL (≈ 20.3 µM); in assay [5], 6.25 µg/mL (≈ 12.7 µM).
In the same order, the values of `CN[C@H]1[C@@H](OC)C[C@H](O[C@H]2CC[C@@]3(C)[C@@H](CC[C@@H]4[C@@H]3CC[C@]3(C)[C@@H](C(C)=O)CC[C@]43O)C2)O[C@@H]1C` [HOLACURTINE] are 0.86 µg/mL (≈ 1.75 µM), 4.2 µg/mL (≈ 8.54 µM), 3.4 µg/mL (≈ 6.91 µM), 2.8 µg/mL (≈ 5.69 µM) and 1.56 µg/mL (≈ 3.17 µM).
Consider `CO[C@H]1C[C@H](O[C@H]2CC[C@@]3(C)[C@@H](CC[C@@H]4[C@@H]3CC[C@]3(C)[C@H](C(C)=O)CC[C@]43O)C2)O[C@H](C)[C@H]1N`, for which the IC50 in assay [1] came to 0.21 µg/mL (≈ 0.44 µM); in assay [2], 10.5 µg/mL (≈ 22 µM); in assay [3], 13.5 µg/mL (≈ 28.3 µM); in assay [4] it was 10.2 µg/mL (≈ 21.4 µM); in assay [5], 6.25 µg/mL (≈ 13.1 µM).
